The text below walks through data of ChEMBL document CHEMBL5335845, “Discovery of GLPG2737, a Potent Type 2 Corrector of CFTR for the Treatment of Cystic Fibrosis in Combination with a Potentiator and a Type 1 Co-corrector” (J Med Chem, 2024).

Series [1] in a line: Metabolic stability in rat liver microsomes assessed as unbound intrinsic clearance at 1 uM incubated for 30 mins by LC-MS/MS analysis. In kind it is ADME, Microsome. As to conditions: 0.5 h; call rule not given here. For orientation: Liver microsomes are a subcellular fraction often used to study metabolism.
Series [2] can be described thus: Metabolic stability in human liver microsomes assessed as unbound intrinsic clearance at 1 uM incubated for 30 mins by LC-MS/MS analysis. Particulars: 0.5 h. In kind it is ADME, Microsome.
The nature of series [3]: Metabolic stability in rat hepatocyte assessed as unbound intrinsic clearance at 1 uM incubated for 180 mins by LC-MS/MS analysis. The class given is ADME, cell-based. Particulars: hepatocytes, 3 h.
Series [4] can be described thus: Metabolic stability in human hepatocyte assessed as unbound intrinsic clearance at 1 uM incubated for 180 mins by LC-MS/MS analysis. In kind it is ADME, cell-based. Particulars: hepatocytes, 3 h.
For series [5], the target named is T1, Cytochrome P450 3A4 (Homo sapiens, UniProt P08684). The experiment in a line: Inhibition of CYP3A4 in human liver microsomes using testosterone as substrate in presence of NADPH by LC/MS/MS analysis. In kind it is ADME, Microsome.
A short description of series [6]: Volume of distribution at steady state in Beagle dog at 5 mg/kg, po or 0.1 mg/kg, iv measured upto 24 hrs by LC-MS/MS analysis. Particulars: in vivo. The class given is ADME, organism-based, Canis lupus familiaris.
Series [7] can be described thus: Apparent permeability from apical to basolateral side in MDCKII-MDR1 cells at 10 uM measured after 1 hr by LC-MS/MS analysis. The class given is ADME, cell-based, Canis lupus familiaris. Particulars: dog, MDCK-MDR1.
The nature of series [8]: Intestinal permeability across apical to basolateral side in human Caco-2 cells at 10 uM measured after 1 hr by LC-MS/MS analysis. Particulars: read-out: permeability. The class given is ADME, cell-based. In general terms: Caco-2 monolayers are a common model of the intestinal barrier.
Series [9] is described as follows: Unbound clearance in Beagle dog at 5 mg/kg, po measured upto 24 hrs by LC-MS/MS analysis. In kind it is ADME, organism-based, Canis lupus familiaris. Particulars: in vivo. The gist of the method: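 Male Beagle dogs (n = 3), iv 10 min […], then after 3-day washout oral gavage 5 or 1 mg/kg in PEG400/0.5% MC or 0.5% MC after ≥12 h fast; jugular or cephalic blood (Li-heparin) to 24 h, plasma by LC-MS/MS.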

Series [10] in a line: Plasma protein binding in rat at 5 uM measured after 4 hrs under shaking by LC-MS/MS analysis. In kind it is ADME, cell-free. Particulars: read-out: PPB (converted). In outline:
(§1)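 Equilibrium dialysis of compound 5 μM (0.5% DMSO) in plasma against PBS pH 7.4, 4 h at 37 °C with shaking; matrix-matched samples, acetonitrile precipitation, LC-MS/MS; % bound from plasma and buffer peak areas.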

Series [11] concerns the target T1, Cytochrome P450 3A4. The experiment in a line: Induction of CYP3A4 in human hepatocytes assessed as mRNA at 10 uM after 72 hrs by qPCR analysis relative to rifampicin. In kind it is ADME, cell-based, Hepatocyte. The gist of the method:
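Single-donor cryopreserved human hepatocytes, 0.1 × 10^6 cells/well, exposed to 10 μM compound (0.1% DMSO) in triplicate for 72 h with daily renewal; RNA RT-qPCR for CYP3A4 vs endogenous control, 2^-ΔΔCT relative to vehicle, expressed as % of 10 μM rifampicin.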

The nature of series [12]: Plasma clearance in Beagle dog iv measured upto 24 hrs by LC-MS/MS analysis.
The target in series [13] is Voltage-gated inwardly rectifying potassium channel KCNH2 (Homo sapiens, UniProt Q12809). The experiment in a line: Inhibition of human ERG by manual patch clamp test. In kind it is toxicity.
The nature of series [14]: Thermodynamic solubility of the compound in fasted simulated gastric fluid measured after 24 hrs by LC-MS/MS analysis. The class given is physicochemical. Particulars: read-out: Therm_solubility. The gist of the method: (§2)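 Solid compound at 1 mg/mL in fasted simulated gastric fluid or pH 7.4 buffer, stirred 24 h at room temperature, centrifuged and filtered, diluted and quantified by LC-MS/MS against standard curve.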

Series [15] in a line: Unbound clearance in Sprague-Dawley rat at 5 mg/kg, po or 0.1 mg/kg, iv measured upto 24 hrs by LC-MS/MS analysis. The class given is ADME, organism-based. Particulars: in vivo. The gist of the method:
(§3)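 Male Sprague–Dawley rats (6–8 weeks), iv tail-vein bolus 0.1 mg/kg in PEG200/water 60/40, or oral gavage 5 mg/kg suspension in 0.5% MC after ≥12 h fast; plasma (Li-heparin) sampled to 24 h, n = 3 per route, LC-MS/MS; noncompartmental analysis.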

Series [16] is described as follows: Plasma protein binding in human at 5 uM measured after 4 hrs under shaking by LC-MS/MS analysis. In kind it is ADME, cell-free. As to conditions: read-out: PPB (converted). The gist of the method: as §1
A short description of series [17]: Half life in Sprague-Dawley rat at 0.1 mg/kg, iv measured upto 24 hrs by LC-MS/MS analysis. The class given is ADME, organism-based. Particulars: in vivo. The gist of the method:
as §3

Series [18] in a line: Half life in Beagle dog at 0.1 mg/kg, iv measured upto 24 hrs by LC-MS/MS analysis. As to conditions: in vivo. The class given is ADME, organism-based, Canis lupus familiaris.
The target in series [19] is T1, Cytochrome P450 3A4. The experiment in a line: Inhibition of CYP3A4 in human liver microsomes using midazolam as substrate in presence of NADPH by LC/MS/MS analysis. In kind it is ADME, Microsome.
For the next series, the target named is Sigma receptor (Homo sapiens, UniProt Q99720+Q5BJF2). The experiment in a line: Inhibition of human Sigma receptor. The class given is protein assay. The gist of the method: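 Radioligand binding panel: displacement of cognate radioligand from human H1 or Sigma receptor, IC50 determined.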
The nature of series [20]: Plasma protein binding in dog at 5 uM measured after 4 hrs under shaking by LC-MS/MS analysis. Particulars: read-out: PPB (converted). The class given is ADME, cell-free, Canis lupus familiaris. The gist of the method: as §1
The nature of series [21]: Metabolic stability in dog hepatocyte assessed as unbound intrinsic clearance at 1 uM incubated for 180 mins by LC-MS/MS analysis. Particulars: hepatocytes, 3 h. The class given is ADME, cell-based, Canis lupus familiaris.
Series [22] can be described thus: Plasma clearance in Sprague-Dawley rat at 5 mg/kg, po or 0.1 mg/kg, iv measured upto 24 hrs by LC-MS/MS analysis. In kind it is ADME, organism-based. As to conditions: in vivo. The gist of the method: as §3
The nature of series [23]: Volume of distribution at steady state in Sprague-Dawley rat at 5 mg/kg, po or 0.1 mg/kg, iv measured upto 24 hrs by LC-MS/MS analysis. In kind it is ADME, organism-based. As to conditions: in vivo. The gist of the method:
as §3

A short description of series [24]: Thermodynamic solubility of the compound at pH 7.4 measured after 24 hrs by LC-MS/MS analysis. The class given is physicochemical. As to conditions: buffer, read-out: Therm_solubility. In outline: as §2
The nature of series [25]: Genotoxicity in Salmonella typhimurium by Ames test. In kind it is toxicity. As to conditions: salmonella enterica subsp. enterica serovar typhimurium.
Series [26] is described as follows: Clearance in Sprague-Dawley rat at 1 mg/kg, iv measured after 24 hrs by LC-MS/MS analysis. The class given is ADME, organism-based. Particulars: in vivo.

The IC50 is the concentration that gives 50% inhibition. In general, clearance refers to a measure of how efficiently the substance is removed, as volume per time. Read a low clearance as a low capacity for elimination. For orientation: half-life means the time in which the quantity being followed falls by half. The low end stands for fast loss, the high end for slow loss.

In brackets after ≈: the same amount, converted by molar mass.

T1 sequence (P08684 whole entry): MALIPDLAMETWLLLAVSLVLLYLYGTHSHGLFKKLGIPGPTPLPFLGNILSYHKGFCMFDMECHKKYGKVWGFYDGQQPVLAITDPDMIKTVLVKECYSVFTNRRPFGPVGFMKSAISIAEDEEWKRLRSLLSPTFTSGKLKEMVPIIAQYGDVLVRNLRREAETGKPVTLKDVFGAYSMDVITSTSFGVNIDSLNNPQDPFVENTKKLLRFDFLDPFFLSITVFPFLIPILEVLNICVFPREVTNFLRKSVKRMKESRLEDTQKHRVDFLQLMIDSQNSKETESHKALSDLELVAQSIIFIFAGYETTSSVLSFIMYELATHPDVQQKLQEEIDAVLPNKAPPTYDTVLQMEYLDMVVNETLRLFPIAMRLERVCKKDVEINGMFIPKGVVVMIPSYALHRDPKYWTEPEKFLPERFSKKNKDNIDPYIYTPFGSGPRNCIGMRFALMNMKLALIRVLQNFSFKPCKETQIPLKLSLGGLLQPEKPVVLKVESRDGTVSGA
Sequence of Voltage-gated inwardly rectifying potassium channel KCNH2 (Q12809 whole entry): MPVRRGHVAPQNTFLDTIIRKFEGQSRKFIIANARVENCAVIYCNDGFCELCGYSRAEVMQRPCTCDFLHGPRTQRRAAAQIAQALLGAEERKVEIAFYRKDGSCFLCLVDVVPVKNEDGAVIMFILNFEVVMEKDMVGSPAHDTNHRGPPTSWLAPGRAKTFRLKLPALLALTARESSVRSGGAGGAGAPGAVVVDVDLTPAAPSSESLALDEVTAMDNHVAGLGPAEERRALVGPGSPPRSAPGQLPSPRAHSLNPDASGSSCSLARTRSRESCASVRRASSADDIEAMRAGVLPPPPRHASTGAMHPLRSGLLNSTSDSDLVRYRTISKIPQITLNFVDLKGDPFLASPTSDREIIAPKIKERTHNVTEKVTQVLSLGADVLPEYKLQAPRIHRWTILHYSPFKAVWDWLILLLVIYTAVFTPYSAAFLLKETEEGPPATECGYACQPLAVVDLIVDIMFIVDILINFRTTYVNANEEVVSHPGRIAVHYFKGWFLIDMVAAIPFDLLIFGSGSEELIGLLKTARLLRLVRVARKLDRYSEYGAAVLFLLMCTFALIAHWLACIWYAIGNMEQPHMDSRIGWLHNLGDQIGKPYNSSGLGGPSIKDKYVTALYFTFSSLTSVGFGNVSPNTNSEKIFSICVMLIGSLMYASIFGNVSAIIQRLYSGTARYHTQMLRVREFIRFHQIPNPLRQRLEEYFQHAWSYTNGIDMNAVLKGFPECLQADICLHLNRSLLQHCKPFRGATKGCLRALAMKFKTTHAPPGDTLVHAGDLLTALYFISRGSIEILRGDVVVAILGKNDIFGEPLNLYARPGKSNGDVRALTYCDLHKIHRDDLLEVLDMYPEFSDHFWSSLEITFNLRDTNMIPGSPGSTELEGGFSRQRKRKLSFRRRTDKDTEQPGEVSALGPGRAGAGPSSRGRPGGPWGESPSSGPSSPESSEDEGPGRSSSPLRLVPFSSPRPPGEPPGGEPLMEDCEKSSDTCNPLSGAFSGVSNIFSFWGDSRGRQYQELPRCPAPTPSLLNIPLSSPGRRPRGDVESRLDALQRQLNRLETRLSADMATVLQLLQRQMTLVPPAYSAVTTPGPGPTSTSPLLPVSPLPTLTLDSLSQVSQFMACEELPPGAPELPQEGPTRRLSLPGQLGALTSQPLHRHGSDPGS

Consider `COc1ccc(-c2cc(C(=O)O)nc3c2c(C)nn3-c2ccccc2)cc1`, for which the figures for the CL free in series [1], in series [2] and in series [3] were 180 mL/min/kg, 173 mL/min/kg and 305 mL/min/kg, respectively.

For the compound `COc1ccc(-c2cc(C(=O)O)nc3c2c(C)nn3-c2ccc(C)cc2)cc1`, the CL free was 182 mL/min/kg in series [1], under 59.8 mL/min/kg in series [2] and 263 mL/min/kg in series [3].

On to `Cc1nn(-c2ccccc2)c2nc(C(=O)O)cc(-c3ccc(N4CCOCC4)cc3)c12`, for which the CL free in [1] was under 43.3 mL/min/kg; in series [4], under 45.7 mL/min/kg; in [2] it was under 28.3 mL/min/kg; in [3] it was 67 mL/min/kg.

On to `COC1CCN(c2cc(C(=O)NS(=O)(=O)N(C)C)nc3c2c(C2CCC2)nn3-c2ccc(F)cc2)CC1`, for which the IC50 was over 100 µM at Cytochrome P450 3A4 [5], over 100 µM at Cytochrome P450 3A4 [19] and 0.36 µM against Sigma receptor. Further, the Vdss in series [6] came out at 1.37 L/kg; in series [23], 1.38 L/kg. The Papp A→B at 1 h, 10 µM in series [7] is 5.45 ×10⁻⁶ cm/s; in series [8], 24.5 ×10⁻⁶ cm/s. Moreover, the CL free in series [9] was 178 mL/min/kg; in series [4], under 12.8 mL/min/kg; in series [15] it was 333 mL/min/kg; in series [21] it was under 24.8 mL/min/kg; in series [3], 66.2 mL/min/kg. The fraction unbound at 4 h, 5 µM was 0.016 in series [10], 0.02 in [16] and 0.025 in series [20]. The Activity at Cytochrome P450 3A4 [11] was 4%; in series [25], “Non-Toxic”. Also, the clearance in [12] came to 3.5 mL/min/kg. Moreover, the “inhibition (INH)” value in [13] was “Not Active”. Besides, the solubility thermodynamic at 24 h is 10.9 µg/mL (≈ 20.5 µM) in [14] and 9.9 µg/mL (≈ 18.7 µM) in series [24]. Further, the values for the half-life in series [17] and in [18] were 3.45 h and 5.4 h, respectively. This compound yielded a CL in series [22] of 5.33 mL/min/kg.

As to `CN(C)S(=O)(=O)NC(=O)c1cc(N2CCC(N3CCOCC3)CC2)c2c(C3CCC3)nn(-c3ccc(F)cc3)c2n1`, the CL free is under 11 mL/min/kg in [4], 31.7 mL/min/kg in [21] and 49 mL/min/kg in series [3]. Also, the CL in [22] was 3.17 mL/min/kg.

`CS(=O)(=O)NC(=O)c1cc(N2CCC(N3CCOCC3)CC2)c2c(C3CCC3)nn(-c3ccc(F)cc3)c2n1`: the Activity at Cytochrome P450 3A4 [11] stood at 9%. Also, the CL free in series [3] was under 11.5 mL/min/kg.

With `CS(=O)(=O)NC(=O)c1cc(-c2ccc(N3CCC(C#N)CC3)nc2)c2c(C3CCC3)nn(-c3ccccc3)c2n1`, the CL in series [26] was 0.41 mL/min/kg.

Consider `O=C(O)c1cc(-c2ccc(N3CCOCC3)cc2)c2c(C3CCC3)nn(-c3ccccc3)c2n1`, for which the CL in series [26] came to 3.3 mL/min/kg.
